Where a SMILES comes first, the peptide text is derived from it. [ ]: non-standard residue; d: D form. Nva(5-OH) = N[C@@H](CCCO)C(=O)O; Aib = CC(C)(N)C(=O)O; Sar = CNCC(=O)O
Columns and labels:
[1] = target: T1, Angiotensin II receptor (AT-1) type-1 (Rattus norvegicus, UniProt P29089+P25095); assay: Antagonist activity against Angiotensin II receptor type 1 as pA2; format: functional
T1 sequence (P29089 whole entry): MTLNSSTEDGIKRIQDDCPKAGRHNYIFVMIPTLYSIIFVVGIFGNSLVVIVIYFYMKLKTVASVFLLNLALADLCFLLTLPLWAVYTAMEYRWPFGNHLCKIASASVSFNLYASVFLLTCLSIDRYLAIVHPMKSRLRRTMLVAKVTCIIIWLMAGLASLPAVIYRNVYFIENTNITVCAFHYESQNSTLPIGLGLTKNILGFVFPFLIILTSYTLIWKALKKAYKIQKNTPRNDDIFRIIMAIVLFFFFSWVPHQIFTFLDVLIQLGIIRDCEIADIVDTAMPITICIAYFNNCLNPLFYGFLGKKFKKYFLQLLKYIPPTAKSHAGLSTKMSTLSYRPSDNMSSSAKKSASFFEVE
T1 sequence (P25095 whole entry): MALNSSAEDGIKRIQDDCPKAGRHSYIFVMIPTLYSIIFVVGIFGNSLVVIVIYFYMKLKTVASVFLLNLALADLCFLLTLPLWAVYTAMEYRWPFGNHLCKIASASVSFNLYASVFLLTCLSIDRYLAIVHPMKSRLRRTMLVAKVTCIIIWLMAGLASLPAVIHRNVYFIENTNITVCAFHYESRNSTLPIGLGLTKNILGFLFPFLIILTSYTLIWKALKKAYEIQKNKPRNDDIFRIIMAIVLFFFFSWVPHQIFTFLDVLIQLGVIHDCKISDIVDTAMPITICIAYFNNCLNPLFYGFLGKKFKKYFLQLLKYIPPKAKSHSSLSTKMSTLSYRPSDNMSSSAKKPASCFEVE
Summary of the method: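 Isolated uterus from diethylstilbestrol-primed (25 μg im, 24 h) female virgin Sprague–Dawley rats, in DeJalons solution. An ANGII noncumulative dose-response curve was first set up in each tissue. Antagonist was added 2 min before ANGII, with EC50 reproducibility checked before and after. pA2 is the −log antagonist concentration that cuts the ED50 ANGII response to that of an ED50/2 dose, as the mean of ≥3 tissues.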

[2] = target: Angiotensin II receptor (Rattus norvegicus) (UniProt P29089+P25095+P35351); assay: Agonist activity at Angiotensin II receptor; format: functional
Summary of the method: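 Uteri from female virgin Sprague–Dawley rats (150–200 g) given 25 μg diethylstilbestrol im 24 h before sacrifice. Horns were cleaned and bathed in DeJalons solution. Contractions were recorded with noncumulative dosing, with washout at peak response and 10 min rest between challenges. Activity is relative to human ANGII as standard, as the mean of at least three tissues.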

Chain of Angiotensin II receptor (Rattus norvegicus) (P35351 whole entry, looked up, one chain of several): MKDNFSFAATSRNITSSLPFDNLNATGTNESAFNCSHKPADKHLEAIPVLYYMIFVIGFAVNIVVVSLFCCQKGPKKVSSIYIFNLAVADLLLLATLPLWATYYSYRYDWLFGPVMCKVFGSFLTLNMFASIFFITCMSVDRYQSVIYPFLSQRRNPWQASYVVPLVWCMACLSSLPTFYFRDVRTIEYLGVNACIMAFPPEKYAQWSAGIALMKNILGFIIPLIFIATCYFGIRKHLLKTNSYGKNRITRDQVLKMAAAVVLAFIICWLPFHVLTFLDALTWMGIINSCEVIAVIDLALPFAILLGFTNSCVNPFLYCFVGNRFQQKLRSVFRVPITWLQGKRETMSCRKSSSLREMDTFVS

SMILES | pA2 [1] | Agonist activity [2] [%]
CC[C@H](C)[C@H](NC(=O)[C@@H]1CCCN1C(=O)[C@H](Cc1c[nH]cn1)NC(=O)[C@@H](NC(=O)[C@H](CCCO)NC(=O)[C@@H](NC(=O)[C@H](CCCN=C(N)N)NC(=O)C(C)(C)N)C(C)C)[C@@H](C)CC)C(=O)O (H-[Aib]RV[Nva(5-OH)]IHPI-OH) | 6.2 | 
CC[C@H](C)[C@H](NC(=O)[C@H](Cc1ccc(O)cc1)NC(=O)[C@@H](NC(=O)[C@H](CCCN=C(N)N)NC(=O)CNC)C(C)C)C(=O)N[C@@H](Cc1c[nH]cn1)C(=O)N1CCC[C@H]1C(=O)N[C@@H](CCOC)C(=O)O (stereo in doubt; form 1) | 7.6 | < 0.1
CC[C@H](C)[C@H](NC(=O)[C@@H]1CCCN1C(=O)[C@H](Cc1c[nH]cn1)NC(=O)[C@@H](NC(=O)[C@H](CCCO)NC(=O)[C@@H](NC(=O)[C@H](CCCN=C(N)N)NC(=O)CNC)C(C)C)[C@@H](C)CC)C(=O)O (H-[Sar]RV[Nva(5-OH)]IHPI-OH) | < 5 | 
CC[C@H](C)[C@H](NC(=O)[C@H](Cc1ccc(O)cc1)NC(=O)[C@@H](NC(=O)[C@H](CCCN=C(N)N)NC(=O)[C@@H](N)CC(=O)O)C(C)C)C(=O)N[C@@H](Cc1c[nH]cn1)C(=O)N1CCC[C@H]1C(=O)N[C@@H](CCOC)C(=O)O | 7.5 | < 0.1
CC[C@H](C)[C@H](NC(=O)[C@H](Cc1ccc(O)cc1)NC(=O)[C@@H](NC(=O)[C@@H](N)CCCN=C(N)N)C(C)C)C(=O)N[C@@H](Cc1c[nH]cn1)C(=O)N1CCC[C@H]1C(=O)N[C@@H](CCOC)C(=O)O | < 6 | < 0.1
CC[C@H](C)[C@H](NC(=O)[C@H](CCCO)NC(=O)[C@@H](NC(=O)[C@H](CCCN=C(N)N)NC(=O)C(C)(C)N)C(C)C)C(=O)N[C@@H](Cc1c[nH]cn1)C(=O)N1CCC[C@H]1C(=O)N[C@@H](Cc1ccccc1)C(=O)O (H-[Aib]RV[Nva(5-OH)]IHPF-OH) | < 6 | 

The next lines start with the values.

pA2 [1] | Agonist activity [2] [%] | SMILES
< 5 |  | CC[C@H](C)[C@H](NC(=O)C(Cc1ccc(C(F)(F)F)cc1)NC(=O)[C@@H](NC(=O)[C@H](CCCN=C(N)N)NC(=O)CNC)C(C)C)C(=O)N[C@@H](Cc1c[nH]cn1)C(=O)N1CCC[C@H]1C(=O)N[C@@H](Cc1ccccc1)C(=O)O (mixture of isomers)
< 5 |  | CC[C@H](C)[C@H](NC(=O)C(Cc1ccc(C(=O)O)cc1)NC(=O)[C@@H](NC(=O)[C@H](CCCN=C(N)N)NC(=O)CNC)C(C)C)C(=O)N[C@@H](Cc1c[nH]cn1)C(=O)N1CCC[C@H]1C(=O)N[C@@H](Cc1ccccc1)C(=O)O (mixture of isomers)
< 6 |  | CC[C@H](C)[C@H](NC(=O)[C@H](CCCO)NC(=O)[C@@H](NC(=O)[C@H](CCCN=C(N)N)NC(=O)CNC)C(C)C)C(=O)N[C@@H](Cc1c[nH]cn1)C(=O)N1CCC[C@H]1C(=O)N[C@@H](Cc1ccccc1)C(=O)O (H-[Sar]RV[Nva(5-OH)]IHPF-OH)

Reference: ChEMBL document CHEMBL1128192, “Differences in backbone structure between angiotensin II agonists and type I antagonists” (J Med Chem, 1995)
